Insulin prom act: TRM-6 insulin promoter activation; TRM-6 cells, insulin promoter eGFP reporter, imaging; plate-scaled: unstimulated 0, stimulated control 100; activation, % at 2 µM; actives 0.81% (n = 130,000);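 active = activation at 2 µM above a set limit, confirmed on inspection of the cell images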;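 also: share of cells whose green reporter signal exceeds an intensity cutoff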
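System: human fetal islet-derived TRM-6 cells with tamoxifen-inducible insulin promoter–eGFP reporter; input: seeding density of 1,000 cells per well; buffer or medium: Low-glucose (5.5 mM) medium with tamoxifen; incubation: compound exposure 48 h, 37 °C; measured by: high-content imaging of fixed cells with Hoechst nuclear stain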
The depositor's hits bear a star. Many of the other results were omitted from the sample, so hits are more common in it than they were.

SMILES | Insulin prom act
Cc1ccc(C(=O)COC(=O)c2c(C)cc(=O)oc2C)cc1[N+](=O)[O-] | 0.0
Cc1cc(OCC(=O)N2CCCC2)cc(C)c1Cl | 130.8
CC1Cc2ccccc2N1C(=O)c1cc2sccc2n1Cc1ccc(F)cc1 (stereo unspecified) | 57.1
CCCN(CCC)CCCNC(=O)CN1C(=O)CSc2ccc(S(=O)(=O)N3CCOCC3)cc21 | 0.0
COc1ccc(N(C(=O)c2ccco2)S(=O)(=O)c2ccc(F)cc2)cc1 | 456.3*
Cc1nnc(N2CCOCC2)c2nn(-c3cccc(Cl)c3)c(C)c12 | 233.3*
COc1ccc(Br)cc1C(=O)Nc1ccc(N2CCN(S(C)(=O)=O)CC2)cc1 | 356.3
Cc1cc(Cl)cc(Cl)c1OCCOc1cccc2cccnc12 | 83.9*
CCOC(=O)c1cc(C)n(CCc2ccccc2)c1C | -2.6
O=C(CN1CCCC1)N1c2ccccc2Sc2ccccc21 | 110.0
Cc1nnc(SCCN2CCOCC2)c2nn(-c3ccccc3F)c(C)c12 | 7.7
Cc1c(C(=O)NN)nn(-c2ccc(Cl)cc2)c(=O)c1C#N | 0.0
O=c1c(-c2nc3ccccc3s2)cccn1Cc1ccc(Cl)c(Cl)c1 | 6.7
CCC1=Nc2cc(C(=O)O)ccc2Sc2ccccc21 | -2.4
Cc1c(C(=O)O)sc2nc3n(c(=O)c12)CCC3 | 0.0
CN1CC=C2C(C#N)=C(N)C(C#N)(C#N)[C@H](c3cccs3)[C@H]2C1 | 107.9
COc1ccc(N2CC(C(=O)OC(C)C(=O)c3ccccc3)CC2=O)cc1 (stereo unspecified) | -7.1
Cn1nnnc1SCC(=O)Nc1ccccc1[N+](=O)[O-] | 0.0
COc1ccc(S(=O)(=O)N2CCCC2C(=O)Nc2ccc(C(C)=O)cc2)cc1 (stereo unspecified) | -71.4
COc1cc(C(=O)NCCC(=O)NC2CCCCCCC2)cc(OC)c1OC | -7.7
N#C/C(=C\Nc1ccc2cn[nH]c2c1)c1nc(-c2ccc(Cl)cc2)cs1 | -6.7
Cn1c(SCC(=O)Nc2ccc(N3CCOCC3)c(Cl)c2)nnc1-c1ccccc1 | 800.0*
CCc1cccc(NC(=O)C2CCCN(S(=O)(=O)c3c(C)[nH]c(=O)[nH]c3=O)C2)c1 (stereo unspecified) | 82.8*
C/C(=C\C(=O)c1ccccc1)Nc1ccc(Cl)c(Br)c1 | 0.0
Cc1cc(C)c(-c2c(O)c3cnn(-c4ccccc4)c3[nH]c2=O)c(C)c1 | -66.7
SMILES | Insulin prom act
CN(C)Cc1cn(CCC(=O)O)c2ccccc12 | 5.3
O=C(c1ccccn1)N1CC=C(c2ccccc2)CC1 | 5.6
COc1ccc(CCNC(=O)CSc2ncn[nH]2)cc1 | -85.7
N#Cc1sc2nc(-c3cccs3)cc(-c3ccccc3)c2c1N | 0.0
COc1ccccc1NS(=O)(=O)c1cccc2cccnc12 | -50.0
O=C(C[n+]1cccc(CNC(=O)c2ccc(OC(F)F)cc2)c1)c1ccccc1 | 341.2*
Cc1onc(C(=O)NC(C)c2ccccc2)c1[N+](=O)[O-] (stereo unspecified) | -5.9
CCOc1cc(NC(=O)c2cccs2)c(OCC)cc1NC(=O)c1ccco1 | -2.7
O=C(CNc1ccccc1)N/N=C/c1c[nH]c2ccccc12 | -6.7
COc1ccc(/C=N/NC(=O)c2ccncc2)cc1Cn1nc([N+](=O)[O-])c(Br)c1C | 393.8*
Cc1cc(N)n(-c2ncnc3scc(-c4ccccc4)c23)n1 | -5.4
CN=C(C)c1c(O)c2ccccc2oc1=O | 3.2
CCOc1cc(S(=O)(=O)NCc2ccc3c(c2)OCO3)c(C)cc1C | 140.9*
COc1ccc(C(=O)Nc2ccc3c4c(cccc24)CC3)cc1 | -100.0
CCC(C)(C(=O)NC1CCCCC1)N(Cc1cccs1)C(=O)c1ccccn1 (stereo unspecified) | 106.7
COc1ccc(NC(=O)CSc2nc(C)cc(C(F)(F)F)n2)cc1 | 69.4
Cc1cc(NC(=O)COC(=O)COc2ccc(C(=O)c3ccccc3)cc2)no1 | -8.3
CCC(C)(C(=O)NC1CCCC1)N(C)C(=O)Cc1c[nH]c2ccccc12 (stereo unspecified) | 0.0
NC(=O)C1(N2CCCCC2)CCN(CC(=O)Nc2ccccc2-c2ccccc2)CC1 | 105.9
COc1ccc(C)cc1N(CC(=O)N/N=C/c1ccc2c(c1)OCO2)S(C)(=O)=O | 6.7
Cc1cccc(-n2c(C)cc(C=C3C(=O)c4ccccc4C3=O)c2C)c1 | 6.7
Cc1ccc(Cn2nnc(C(=O)Nc3cc(C)ccc3C)c2N)cc1 | 5.7
O=C(CCCCn1c(=S)[nH]c2ccsc2c1=O)NCc1ccc2c(c1)OCO2 | -9.5
CCOc1cc(NC(=O)c2ccco2)c(OCC)cc1NC(=O)Cc1cccc(OC)c1 | -5.3
COC(=O)c1ccccc1N1C(=O)C2C(C1=O)C1C=CC2C12CC2 (stereo unspecified) | 163.6*
SMILES | Insulin prom act
COc1ccc2oc(C(F)(F)C(F)F)cc(=O)c2c1 | 5.4
O=C(O)C1CCCN(C(=O)NCc2ccccc2)C1 (stereo unspecified) | 5.3
CC(=O)Nc1c(C(=O)c2ccccc2)oc2ccccc12 | -71.4
CC(C)CNC(=O)CO/N=C/c1ccccc1Cl | 108.3
O=C(CC1CCCCC1)N1CCCC(c2nc(-c3ccc(S(=O)(=O)N4CCCC4)cc3)no2)C1 (stereo unspecified) | 9.1
O=C1CCCCC1C(Nc1ccc(Cl)cc1)c1ccccc1 (stereo unspecified) | 213.8*
O=C(Nc1ccc2snnc2c1)Nc1cccc2ccccc12 | 7.4
CC(C)N1C(=O)CCC1C(=O)NCc1cccs1 (stereo unspecified) | 0.0
O=C(c1ccc(Cl)cc1)c1c[nH]c(C(=O)NNc2cccc(Cl)n2)c1 | 430.8*
CCCS(=O)(=O)c1c(S(=O)(=O)CCC)c2cc(-c3ccncc3)ccn2c1C(=O)OC | 378.6*
Cc1ccc(-n2nnnc2SCC(=O)N2CCCCC2)cc1 | 2.9
c1ccc(Cn2nnnc2C(c2cccnc2)N2CCN(C3CCCCC3)CC2)cc1 (stereo unspecified) | -3.6
CCOC(=O)N1CCN(CC(=O)N2c3ccccc3CC2C)CC1 (stereo unspecified) | 114.3
COc1ccccc1/C=C1\S/C(=N/NC(=O)c2cccc(Br)c2)NC1=O | -7.7
COc1ccc(Cl)cc1N(CC(=O)Nc1ccccc1SC)S(C)(=O)=O | 128.6
Cn1c2ccccc2n2c(=O)c(=O)n(CC(=O)c3ccc(Cl)cc3)nc12 | 3.4
CCn1cc(C(=O)N(CCC(C)C)c2c(N)n(Cc3ccccc3)c(=O)[nH]c2=O)c(=O)c2ccc(C)nc21 | 7.3
CN1CCN(S(=O)C23CC4CC(CC(C4)C2)C3)CC1 (stereo unspecified) | 488.2*
CCCNc1c(F)c(F)c2c(C)c3ccccc3nc2c1F | 160.0*
CC(=O)Nc1nc(C)c(Oc2ccccc2)c(=O)[nH]1 | 0.0
CCNC(=O)CN(CCc1ccccc1)S(=O)(=O)c1ccc(OC)cc1 | 8.3
O=C(O)CCC1=C2c3ccccc3CCN2C(=O)CC1 | 450.0*
Cc1nn(Cc2ccccc2)c(C)c1NC(=O)CCCn1nc([N+](=O)[O-])c(Cl)c1C | 0.0
COc1ccccc1N1CCN(C(=O)C2CCN(S(=O)(=O)c3ccc(C)cc3)CC2)CC1 | -5.9
O=c1cc(N2CCOCC2)cnn1-c1ccccc1 | -8.3
CCN1CCN(c2nc3ccccc3nc2C(C#N)C(=O)OC2CCCCC2)CC1 (stereo unspecified) | -7.7

Source: PubChem (Columbia University Molecular Screening Center)
